The results in this text go back to ChEMBL document CHEMBL3085737, “Inducing secondary metabolite production by the endophytic fungus Fusarium tricinctum through coculture with Bacillus subtilis” (2013).

Holding throughout (assay type): functional
For assay [1], the system named is Pseudomonas aeruginosa. Kind of assay: Antibacterial activity against multidrug-resistant Pseudomonas aeruginosa B 63230 assessed as growth inhibition by broth microdilution method. In a few lines: (§1)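 MIC by broth microdilution following CLSI guidelines. Inoculum made by direct colony suspension, giving 5 × 10^5 CFU/mL after the last dilution step. Compounds dosed from 10 mg/mL DMSO stocks up to 64 μg/mL top concentration, where final DMSO was 0.64%. Growth read as OD600 in a microtiter plate reader.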

Assay [2] deals with Escherichia coli. Kind of assay: Antibacterial activity against Escherichia coli ATCC 25922 assessed as growth inhibition by broth microdilution method. In a few lines:
(§2)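 MIC by broth microdilution following CLSI guidelines; inoculum made by direct colony suspension, 5 × 10^5 CFU/mL after the final dilution. Compounds were added from a 10 mg/mL DMSO stock, tested up to 64 μg/mL, giving 0.64% final DMSO at the top concentration. Growth was read as OD600 in a microtiter plate reader.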
For orientation: Dilution methods test growth across graded concentrations, often in twofold steps.

In assay [3] the test system is Enterococcus faecalis. The assay can be described thus: Antibacterial activity against multidrug and vancomycin-resistant Enterococcus faecalis UW 2689 assessed as growth inhibition by broth microdilution method. A digest of the protocol: as §1
Assay [4] has as its system Streptococcus pneumoniae. Kind of assay: Antibacterial activity against Streptococcus pneumoniae ATCC 49619 assessed as growth inhibition by broth microdilution method. A digest of the protocol: as §2
Assay [5] relates to Staphylococcus aureus. The assay can be described thus: Antibacterial activity against multidrug and methicillin-resistant Staphylococcus aureus 25697 assessed as growth inhibition by broth microdilution method. In a few lines:
as §1

For assay [6], the system named is Staphylococcus aureus. Kind of assay: Antibacterial activity against Staphylococcus aureus ATCC 29213 assessed as growth inhibition by broth microdilution method. A digest of the protocol:
as §2

Assay [7] has as its system Bacillus subtilis. Kind of assay: Antibacterial activity against Bacillus subtilis 168 trpC2 assessed as growth inhibition by broth microdilution method. To be noted: subsp. subtilis str. 168. A digest of the protocol:
as §2

With `C=C1NC(=O)C(C)C(CCC(C)C(=O)/C=C/C(C)=C/CCC(C)CCCCCC)OC(=O)C(CCC(N)=O)NC(=O)C(C)CNC1=O` (stereo not drawn), the MIC in assay [1], in assay [2], in assay [3], in assay [4], in assay [5] and in assay [6] was over 64 µg/mL in each case. Further, in assay [7], the MIC is over 64 µg/mL.

As to `CC(=O)C[C@@H](O)Cc1cc2cc(O)cc(O)c2c(=O)o1`, the MIC in assay [1], in assay [2], in assay [3], in assay [4], in assay [5] and in assay [6] was over 64 µg/mL in each case. In addition, the MIC in assay [7] is over 64 µg/mL.

Take `C[C@@H](O)C[C@@H](O)Cc1cc2cc(O)cc(O)c2c(=O)o1`: the MIC in assay [1], in assay [2], in assay [3], in assay [4], in assay [5] and in assay [6] was over 64 µg/mL throughout. The MIC in assay [7] was over 64 µg/mL.

Turning to `Cc1cc(=O)cc(Cc2cc(O)cc(O)c2)o1`, the MIC in assay [1], in assay [2], in assay [3], in assay [4], in assay [5] and in assay [6] was over 64 µg/mL each time. The MIC in assay [7] was over 64 µg/mL.

Regarding `COC(=O)c1oc(=O)c2c(O)c3c(=O)cc(C)oc3cc2c1O`, the MIC in assay [1] was over 64 µg/mL; in assay [2], over 64 µg/mL; in assay [3], 8 µg/mL; in assay [4], 4 µg/mL; in assay [5] it was 2 µg/mL; in assay [6], 2 µg/mL. Moreover, the MIC in assay [7] came to 8 µg/mL.

As to `O=C(O)CNc1ccccc1C(=O)O`, the MIC in assay [1], in assay [2], in assay [3], in assay [4], in assay [5] and in assay [6] was over 64 µg/mL throughout. The MIC in assay [7] is over 64 µg/mL.

On to `O=C(O)c1cn(C2CC2)c2cc(N3CCNCC3)c(F)cc2c1=O` [CIPROFLOXACIN], for which the MIC in assay [1] was 16 µg/mL; in assay [3] it was 16 µg/mL; in assay [4], 0.25 µg/mL; in assay [5] it was 8 µg/mL; in assay [6], 0.0625 µg/mL; in assay [7], 0.16 µg/mL.

For the molecule `CC[C@H](C)[C@H]1C(=O)O[C@H](C(C)C)C(=O)N(C)[C@@H](C(C)C)C(=O)O[C@H](C(C)C)C(=O)N(C)[C@@H](C(C)C)C(=O)O[C@H](C(C)C)C(=O)N1C` [ENNIATIN B1], the MIC in assay [1] is over 64 µg/mL; in assay [2], over 64 µg/mL; in assay [3] it was 8 µg/mL; in assay [4] it was 4 µg/mL; in assay [5], 8 µg/mL; in assay [6], 8 µg/mL. In addition, the MIC in assay [7] is 16 µg/mL.

On to `CC(C)[C@H]1C(=O)O[C@H](C(C)C)C(=O)N(C)[C@@H](C(C)C)C(=O)O[C@H](C(C)C)C(=O)N(C)[C@@H](C(C)C)C(=O)O[C@H](C(C)C)C(=O)N1C` [ENNIATIN B], for which the MIC in assay [1] is over 64 µg/mL; in assay [2], over 64 µg/mL; in assay [3], over 64 µg/mL; in assay [4], 16 µg/mL; in assay [5], over 64 µg/mL; in assay [6], over 64 µg/mL. Moreover, the MIC in assay [7] was over 64 µg/mL.

As for `CN(C)[C@@H]1C(O)=C(C(N)=O)C(=O)[C@@]2(O)C(O)=C3C(=O)c4c(O)cccc4[C@@](C)(O)[C@H]3C[C@@H]12` [TETRACYCLINE], the MIC in assay [1] came out at 32 µg/mL; in assay [2], 0.5 µg/mL; in assay [3], 64 µg/mL; in assay [4], 0.0625 µg/mL; in assay [5], 32 µg/mL; in assay [6], 0.25 µg/mL. Besides, the MIC in assay [7] was 4 µg/mL.

`CN[C@H](CC(C)C)C(=O)N[C@H]1C(=O)N[C@@H](CC(N)=O)C(=O)N[C@H]2C(=O)N[C@H]3C(=O)N[C@H](C(=O)N[C@H](C(=O)O)c4cc(O)cc(O)c4-c4cc3ccc4O)[C@H](O)c3ccc(c(Cl)c3)Oc3cc2cc(c3O[C@@H]2O[C@H](CO)[C@@H](O)[C@H](O)[C@H]2O[C@H]2C[C@](C)(N)[C@H](O)[C@H](C)O2)Oc2ccc(cc2Cl)[C@H]1O` [VANCOMYCIN]: the MIC was over 64 µg/mL in assay [1], over 64 µg/mL in assay [2], 0.125 µg/mL in assay [4] and 0.125 µg/mL in assay [7].

As a reminder, the MIC is the lowest concentration found to suppress growth.
